The RNAGym collection of RNA variant scans (doi:10.1126/science.aae0568)
Variants at the floor of the assay were thinned out.

B1: tRNA (parent)
chain: GUUCCGUUGGCGUAAUGGUAACGCGUCUCCCUCCUAAGGAGAAGACUGCGGGUUCGAGUCCCGUACGGAACG

Variants of: B1
Test: yeast fitness relative to wild type (ratio to wild type); higher = fitter; tRNA-Arg(CCU), competitive growth, 37 C, YPD
Outline: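 Start and end populations of a pooled competition were compared by 100-nucleotide paired-end sequencing of gene amplicons. The Saccharomyces cerevisiae strains carried tRNA-Arg(CCU) gene variants at the native genomic locus, synthesised with a 3% per-site mutation rate at 69 sites, and competed in YPD at 37°C for 24 hours in six parallel replicates. Darwinian fitness relative to wild type was based on the change in genotype frequencies. Genotypes required ≥ 100 starting reads, and estimates < 0.5 were set to 0.5.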
With U7A C11U U47A the yeast fitness was no more than 0.5. For G6U C27G, the yeast fitness was 0.545. For U7A C29G A36C G67A, the yeast fitness was no more than 0.5. U7A C11U A15G A65C showed a yeast fitness of no more than 0.5. Work on G6U C34U yielded a yeast fitness of 0.573. In the case of U7A A14C A42G A57U, the yeast fitness is reported as no more than 0.5. With G6C G17C U32G A40C G67A the yeast fitness was 0.603. U7A C27U U32C gave a yeast fitness of 0.575. In the case of U7A A21C C33A A45U C62A, the yeast fitness is reported as no more than 0.5. Variant U7A A14U G68A has a yeast fitness of no more than 0.5. Work on U7A C31G U64A C66U G68C A69G yielded a yeast fitness of no more than 0.5. U7A A21C C29U A37G C55U gave a yeast fitness of 0.568. Variant U7A A21C U54C C61G has a yeast fitness of no more than 0.5. Variant G6C G51C A57G C61U A65C has a yeast fitness of no more than 0.5. Work on G6U C34U C61U yielded a yeast fitness of no more than 0.5. In the case of U7A A14G A15C A36G A40U C46A G52C A70U, the yeast fitness is reported as 0.649. In the case of U7A C22A G52A G58A, the yeast fitness is reported as no more than 0.5. With U7A A21C C30U A42C G48C the yeast fitness was no more than 0.5. U7A C34A gave a yeast fitness of 0.662. U7A C11U A40G A42U C62A showed a yeast fitness of no more than 0.5. In the case of U7A C30A C31G A43U U54G C62G, the yeast fitness is reported as no more than 0.5. In the case of G6C U7G C24G C34U U53C C55G C62A, the yeast fitness is reported as no more than 0.5. With G6C U53C C62U C66U the yeast fitness was no more than 0.5. G6U C33U gave a yeast fitness of 0.562. Variant U7A A45G C61G has a yeast fitness of no more than 0.5. Work on G6C U7G yielded a yeast fitness of 0.725. U7A A43G G51C showed a yeast fitness of 0.537. With G6C U13G G18A U54C C55A the yeast fitness was no more than 0.5. Work on G6C U47A G51C yielded a yeast fitness of 0.525. Work on U7A A42U yielded a yeast fitness of 0.696. U7A C27U C30G G38C C49U A65G gave a yeast fitness of 0.664. Variant U7A A21C U26A C30A A45G G52A has a yeast fitness of 0.547. G6C U7C G23C C24A C49U C60A showed a yeast fitness of no more than 0.5. Work on U7A C29G U64C yielded a yeast fitness of no more than 0.5. In the case of G6C U13G C22A C34G C62A, the yeast fitness is reported as 0.59. In the case of U7A A21U C27G C33G A45U, the yeast fitness is reported as 0.506. G6C U19A A20U C22G U28C C34A G52A showed a yeast fitness of no more than 0.5. Variant U7A A21U A65C has a yeast fitness of 0.577. Work on G6U U32C yielded a yeast fitness of 0.766. U7A C30U C46U C49U showed a yeast fitness of no more than 0.5. Work on G6C U8A C22U U59C yielded a yeast fitness of no more than 0.5. G6C G18C C22U C34G A36U A57C C66U gave a yeast fitness of no more than 0.5. With U7A C11A A20G G23A U26G G50A G52A C60U C61G the yeast fitness was no more than 0.5. Work on U7A A14U C22U C27A C33U A45C U53C A69C yielded a yeast fitness of 0.632. U7A A14C A20G showed a yeast fitness of no more than 0.5. Variant G6C U7C C31A has a yeast fitness of no more than 0.5. With U7A C30G A43C A57U G58A the yeast fitness was no more than 0.5. Variant G6C G41C A45G G63A C66G G67C has a yeast fitness of no more than 0.5. U7A A21U G41A U64A showed a yeast fitness of no more than 0.5. Variant G6C U32A A37U has a yeast fitness of 0.583. Variant U7A C24U has a yeast fitness of 0.669. Variant U7A C29A G50C has a yeast fitness of no more than 0.5. Work on G6C U16C yielded a yeast fitness of 0.803. Work on G6C U16A yielded a yeast fitness of 0.631. G6C U16G showed a yeast fitness of 0.68. In the case of U7A A37G, the yeast fitness is reported as 0.585. U7A A37U gave a yeast fitness of 0.696. With U7A C29A G58A C61G G63A A70U the yeast fitness was 0.526. U7A A42C U47A G63C A69C showed a yeast fitness of no more than 0.5. Variant U7A A70G has a yeast fitness of 0.829. U7A A70U gave a yeast fitness of 0.689. With U7A A37U C62A the yeast fitness was 0.571. In the case of G6C U19A, the yeast fitness is reported as 0.78. Variant U7A A20G G23A U26G G50U has a yeast fitness of no more than 0.5. Work on U7A A15G G23A C27A U28C C29G C61A yielded a yeast fitness of no more than 0.5. For U7A C27A G67A, the yeast fitness was no more than 0.5. Variant U7A A21G C30G A36G has a yeast fitness of no more than 0.5. U7A A37G A40G A43G G52C U59G C66U A69U gave a yeast fitness of no more than 0.5. Work on G6C U16A G23C U64A yielded a yeast fitness of no more than 0.5. G6C U7A C27U showed a yeast fitness of no more than 0.5. In the case of U7A C22G, the yeast fitness is reported as 0.669. With G6C G48C A65U A70U the yeast fitness was no more than 0.5. Work on U7A A37G A40G A69U yielded a yeast fitness of no more than 0.5. U7A C29U A37C U53A C55U C60A showed a yeast fitness of no more than 0.5. Work on G6C G18C C22U C34G A36U C49A A57C C66U yielded a yeast fitness of no more than 0.5. G6C U7G U16G A43G showed a yeast fitness of 0.707. Work on G6C U13A A20U A21G A69U yielded a yeast fitness of no more than 0.5. Variant U7A C31G G51A U64A C66U G68C has a yeast fitness of no more than 0.5. In the case of G6C G67C, the yeast fitness is reported as 0.75. Work on G6C G67U yielded a yeast fitness of 0.844. Work on G6C G67A yielded a yeast fitness of 0.874. Variant U7A A21G C30G A36G C46G C66U has a yeast fitness of no more than 0.5. Work on U7A C22A C24U A36U yielded a yeast fitness of no more than 0.5. U7A C11U A36U C62U C66U showed a yeast fitness of no more than 0.5. In the case of G6C G38C, the yeast fitness is reported as 0.693. Variant U7A C33G has a yeast fitness of 0.59. In the case of U7A C33U, the yeast fitness is reported as 0.592. Variant G6C U8C G41C has a yeast fitness of no more than 0.5. Variant U7A C27A U28C C49A has a yeast fitness of 0.622. For G6C U19A G38C C55A, the yeast fitness was no more than 0.5. With U7A A20G G23A C24U U35A C60A A69C the yeast fitness was 0.548. G6C U35A G44C C60A showed a yeast fitness of no more than 0.5. Variant U7A A21G has a yeast fitness of 0.738. Variant U7A A21C has a yeast fitness of 0.54. In the case of G6C U8C C22U, the yeast fitness is reported as 0.526. For G6C G58C C61A, the yeast fitness was 0.528. In the case of U7A A20C G50A, the yeast fitness is reported as no more than 0.5. For U7A A37C A43C, the yeast fitness was 0.583. G6C G51A A65G C66U gave a yeast fitness of no more than 0.5. Work on G6C U13G G18A C55G yielded a yeast fitness of no more than 0.5. U7A A45C G68A showed a yeast fitness of no more than 0.5. G6C U26C gave a yeast fitness of 0.959. G6C U26A showed a yeast fitness of 0.641. In the case of G6C U26G, the yeast fitness is reported as 0.721. For U7A A21C C29U A37G A57G, the yeast fitness was no more than 0.5. Variant G6U U7C A70C has a yeast fitness of no more than 0.5. G6C G25A gave a yeast fitness of 1.17. In the case of G6C G25C, the yeast fitness is reported as 0.971. For G6C U13G C55G, the yeast fitness was 0.659. In the case of G6C U26C G68A, the yeast fitness is reported as 0.537. For G6C G18A G23A C30U C33U A65G, the yeast fitness was 0.536. Work on G6C G58C U64A yielded a yeast fitness of 0.529. U7A A20G C61A gave a yeast fitness of 0.616. With U7A C29G C46G the yeast fitness was no more than 0.5. Variant G6U U8C has a yeast fitness of 0.769. U7A C22U U26C A40G A43U C49A gave a yeast fitness of no more than 0.5. U7A C24U C33A A65U gave a yeast fitness of 0.58. Variant U7A A43U G52C has a yeast fitness of no more than 0.5. Variant G6C G25A C27G A57U has a yeast fitness of no more than 0.5. Work on G6C U8C U54C G58A yielded a yeast fitness of no more than 0.5. With U7A C22G G38C C60U the yeast fitness was no more than 0.5. Variant G6C U8A C22U C61G has a yeast fitness of 0.501. G6C G52C C61A gave a yeast fitness of no more than 0.5. G6C G50A G67A gave a yeast fitness of 0.606. G6C U59C showed a yeast fitness of 0.656. U7A A20G G68A showed a yeast fitness of no more than 0.5. For U7A C33G C60G G63A, the yeast fitness was no more than 0.5. In the case of U7A C22A C30U C61U G67A G68U, the yeast fitness is reported as no more than 0.5. Variant U7A C29U has a yeast fitness of 0.67. U7A C27U G52C gave a yeast fitness of 0.583. Variant G6C U8C G41A A42C G50C A70G has a yeast fitness of no more than 0.5. Variant G6C G44C G67U has a yeast fitness of 0.501. For G6C G41C C49G, the yeast fitness was 0.544. For U7A C24G C29G C30U A40C G68C, the yeast fitness was 0.663. U7A A36G A43G C62A showed a yeast fitness of no more than 0.5. In the case of U7A A45C U47A G68A, the yeast fitness is reported as no more than 0.5. Work on G6C G18C C22U yielded a yeast fitness of 0.548. For G6C U7G U16G A43G A65C, the yeast fitness was 0.805. U7A C27U C66A showed a yeast fitness of no more than 0.5. With G6C U54C C66A the yeast fitness was 0.6. U7A A40U G67A gave a yeast fitness of no more than 0.5. For U7A A21G C30G, the yeast fitness was no more than 0.5. With U7A A15U A40G G68C the yeast fitness was 0.514. With U7A A42C C62U the yeast fitness was no more than 0.5. With G6C G25C A40U A65C the yeast fitness was no more than 0.5. U7A C29A G58A C61G gave a yeast fitness of 0.604. U7A A20C U28C G58C showed a yeast fitness of 0.647. In the case of G6C U8C A14G, the yeast fitness is reported as 0.522. In the case of G6C U8C G56A, the yeast fitness is reported as 0.672. G6C U53A C61U gave a yeast fitness of no more than 0.5. Work on G6C U13C yielded a yeast fitness of 0.823. For G6C G41C C49G U59G G63A C66U, the yeast fitness was 0.54. In the case of U7A C34A A42C G58A, the yeast fitness is reported as no more than 0.5. In the case of U7A A21C U54C, the yeast fitness is reported as no more than 0.5. Variant U7A A21U G38C A45G U59A has a yeast fitness of no more than 0.5. For U7A A20G, the yeast fitness was 0.713. Work on U7A A20C yielded a yeast fitness of 0.733. Work on U7A C27U C30A A69U yielded a yeast fitness of no more than 0.5. Variant G6C U8C G25A C34U A43U has a yeast fitness of no more than 0.5. For G6C U16G C27U C60G, the yeast fitness was 0.582. Variant G6C U8C C66U has a yeast fitness of 0.73. Work on G6C U8C C49U A65U yielded a yeast fitness of no more than 0.5. With U7A A36U A45G U47A the yeast fitness was no more than 0.5. U7A C27A C29G C30G U47A A70G showed a yeast fitness of no more than 0.5. In the case of G6C U16G U35A G51C, the yeast fitness is reported as no more than 0.5. Variant U7A A20C G68C has a yeast fitness of 0.539. For G6C U8C G58C G67A, the yeast fitness was no more than 0.5.
